Reference: ChEMBL document CHEMBL4811251 (Eur J Med Chem, 2021)
pKi: −log10 of the molar value. Values belong to the molecule of their own block, whether it stands above or below them. The source made the active and inactive calls. No cut-off for these calls is given here.

Assays:
MV4-11 = assay: Antiproliferative activity against human MV4-11 cells assessed as growth inhibition after 72 hrs by resazurin assay; format: functional
Method in brief: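 MV4-11 cells kept at 37 °C with 5% CO2 in ATCC-recommended medium plus 10% FBS. In-house resazurin viability assay after 72 h exposure. GI50 reported as mean ± standard deviation from at least two replicates.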

CDK8/Cyclin C = CDK8/Cyclin C (Homo sapiens, UniProt P49336); assay: Inhibition of CDK8/Cyclin C (unknown origin) using RBER-CHKtide as substrate in presence of [33P]gammaATP incubated for 60 mins by microplate scintillation counter analysis
[1] = biological target: Glycogen synthase kinase-3 alpha (Homo sapiens) (UniProt P49840); assay: Inhibition of GSK3alpha (unknown origin) assessed as residual activity at 1 uM relative to control
[2] = biological target: Glycogen synthase kinase-3 beta (Homo sapiens) (UniProt P49841); assay: Inhibition of GSK3beta (unknown origin) assessed as residual activity at 1 uM relative to control
[3] = biological target: Cyclin-dependent kinase 1/cyclin B1 (Homo sapiens) (UniProt P06493+P14635); assay: Inhibition of CDK1/Cyclin B (unknown origin) assessed as residual activity at 1 uM relative to control; format: protein-complex assay
[4] = biological target: CDK9/cyclin T1 (Homo sapiens) (UniProt O60563+P50750); assay: Inhibition of CDK9/Cyclin T1 (unknown origin) assessed as residual activity at 1 uM relative to control; format: protein-complex assay
[5] = biological target: Protein kinase C theta (Homo sapiens) (UniProt Q04759); assay: Inhibition of PKC theta (unknown origin) assessed as residual activity at 1 uM relative to control
[6] = Volume of distribution at steady state in Sprague-Dawley rat at 5 mg/kg, iv measured upto 24 hrs by LC/MS/MS analysis; format: ADME, organism-based; conditions: in vivo, read-out: Vdss
[7] = Volume of distribution at steady state in BALB/c mouse at 2 mg/kg, iv measured upto 24 hrs by LC/MS/MS analysis; format: ADME, organism-based; conditions: in vivo, read-out: Vdss
[8] = Clearance in Sprague-Dawley rat at 5 mg/kg, iv measured upto 24 hrs by LC/MS/MS analysis; format: ADME, organism-based; conditions: in vivo
[9] = Clearance in BALB/c mouse at 2 mg/kg, iv measured upto 24 hrs by LC/MS/MS analysis; format: ADME, organism-based; conditions: in vivo
[10] = Cmax in Sprague-Dawley rat at 5 mg/kg, iv measured upto 24 hrs by LC/MS/MS analysis; format: ADME, organism-based; design: route intravenous, dose 5 mg/kg, time <=24; conditions: in vivo
[11] = Cmax in Sprague-Dawley rat at 20 mg/kg, po measured upto 24 hrs by LC/MS/MS analysis; format: ADME, organism-based; design: route oral, dose 20 mg/kg, time <=24; conditions: in vivo
[12] = Cmax in BALB/c mouse at 2 mg/kg, iv measured upto 24 hrs by LC/MS/MS analysis; format: ADME, organism-based; design: route intravenous, dose 2 mg/kg, time <=24; conditions: in vivo
[13] = Cmax in BALB/c mouse at 10 mg/kg, po measured upto 24 hrs by LC/MS/MS analysis; format: ADME, organism-based; design: route oral, dose 10 mg/kg, time <=24; conditions: in vivo
[14] = Tmax in Sprague-Dawley rat at 5 mg/kg, iv measured upto 24 hrs by LC/MS/MS analysis; format: ADME, organism-based; conditions: in vivo
[15] = Tmax in Sprague-Dawley rat at 20 mg/kg, po measured upto 24 hrs by LC/MS/MS analysis; format: ADME, organism-based; conditions: in vivo
[16] = Tmax in BALB/c mouse at 2 mg/kg, iv measured upto 24 hrs by LC/MS/MS analysis; format: ADME, organism-based; conditions: in vivo
[17] = Tmax in BALB/c mouse at 10 mg/kg, po measured upto 24 hrs by LC/MS/MS analysis; format: ADME, organism-based; conditions: in vivo
[18] = Half life in Sprague-Dawley rat at 5 mg/kg, iv measured upto 24 hrs by LC/MS/MS analysis; format: ADME, organism-based; conditions: in vivo
[19] = Half life in Sprague-Dawley rat at 20 mg/kg, po measured upto 24 hrs by LC/MS/MS analysis; format: ADME, organism-based; conditions: in vivo
[20] = Half life in BALB/c mouse at 2 mg/kg, iv measured upto 24 hrs by LC/MS/MS analysis; format: ADME, organism-based; conditions: in vivo
[21] = Half life in BALB/c mouse at 10 mg/kg, po measured upto 24 hrs by LC/MS/MS analysis; format: ADME, organism-based; conditions: in vivo
[22] = AUC in Sprague-Dawley rat at 5 mg/kg, iv measured upto 24 hrs by LC/MS/MS analysis; format: ADME, organism-based; design: route intravenous, dose 5 mg/kg, time <=24; conditions: in vivo
[23] = AUC in Sprague-Dawley rat at 20 mg/kg, po measured upto 24 hrs by LC/MS/MS analysis; format: ADME, organism-based; design: route oral, dose 20 mg/kg, time <=24; conditions: in vivo
[24] = AUC in BALB/c mouse at 2 mg/kg, iv measured upto 24 hrs by LC/MS/MS analysis; format: ADME, organism-based; design: route intravenous, dose 2 mg/kg, time <=24; conditions: in vivo
[25] = AUC in BALB/c mouse at 10 mg/kg, po measured upto 24 hrs by LC/MS/MS analysis; format: ADME, organism-based; design: route oral, dose 10 mg/kg, time <=24; conditions: in vivo
[26] = Oral bioavailability in Sprague-Dawley rat at 20 mg/kg measured upto 24 hrs by LC/MS/MS analysis; format: ADME, organism-based; conditions: in vivo
[27] = Oral bioavailability in BALB/c mouse at 10 mg/kg measured upto 24 hrs by LC/MS/MS analysis; format: ADME, organism-based; conditions: in vivo

CDK8/Cyclin C, sequence (P49336 whole entry): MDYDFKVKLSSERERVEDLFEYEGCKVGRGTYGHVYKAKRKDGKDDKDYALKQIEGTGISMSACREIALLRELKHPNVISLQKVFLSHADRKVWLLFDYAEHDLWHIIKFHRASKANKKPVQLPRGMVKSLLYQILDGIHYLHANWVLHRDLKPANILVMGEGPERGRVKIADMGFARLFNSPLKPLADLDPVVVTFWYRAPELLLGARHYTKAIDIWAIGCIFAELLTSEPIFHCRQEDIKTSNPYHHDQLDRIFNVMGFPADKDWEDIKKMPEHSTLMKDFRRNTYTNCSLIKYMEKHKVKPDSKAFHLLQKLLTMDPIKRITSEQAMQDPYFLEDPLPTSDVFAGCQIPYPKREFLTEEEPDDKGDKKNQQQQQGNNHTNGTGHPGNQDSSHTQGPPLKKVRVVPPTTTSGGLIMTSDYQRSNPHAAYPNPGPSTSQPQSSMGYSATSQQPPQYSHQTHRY
CDK8/Cyclin C, sequence (P24863 whole entry, further chain): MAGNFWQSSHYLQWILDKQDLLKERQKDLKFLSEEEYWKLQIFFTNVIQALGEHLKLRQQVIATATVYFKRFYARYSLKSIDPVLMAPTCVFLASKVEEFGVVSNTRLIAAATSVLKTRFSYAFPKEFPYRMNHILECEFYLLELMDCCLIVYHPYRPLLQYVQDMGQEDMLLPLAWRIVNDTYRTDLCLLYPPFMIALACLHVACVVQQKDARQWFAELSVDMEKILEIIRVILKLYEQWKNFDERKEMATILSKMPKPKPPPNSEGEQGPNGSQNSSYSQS
Protein kinase C theta (Homo sapiens), sequence (Q04759 whole entry, looked up): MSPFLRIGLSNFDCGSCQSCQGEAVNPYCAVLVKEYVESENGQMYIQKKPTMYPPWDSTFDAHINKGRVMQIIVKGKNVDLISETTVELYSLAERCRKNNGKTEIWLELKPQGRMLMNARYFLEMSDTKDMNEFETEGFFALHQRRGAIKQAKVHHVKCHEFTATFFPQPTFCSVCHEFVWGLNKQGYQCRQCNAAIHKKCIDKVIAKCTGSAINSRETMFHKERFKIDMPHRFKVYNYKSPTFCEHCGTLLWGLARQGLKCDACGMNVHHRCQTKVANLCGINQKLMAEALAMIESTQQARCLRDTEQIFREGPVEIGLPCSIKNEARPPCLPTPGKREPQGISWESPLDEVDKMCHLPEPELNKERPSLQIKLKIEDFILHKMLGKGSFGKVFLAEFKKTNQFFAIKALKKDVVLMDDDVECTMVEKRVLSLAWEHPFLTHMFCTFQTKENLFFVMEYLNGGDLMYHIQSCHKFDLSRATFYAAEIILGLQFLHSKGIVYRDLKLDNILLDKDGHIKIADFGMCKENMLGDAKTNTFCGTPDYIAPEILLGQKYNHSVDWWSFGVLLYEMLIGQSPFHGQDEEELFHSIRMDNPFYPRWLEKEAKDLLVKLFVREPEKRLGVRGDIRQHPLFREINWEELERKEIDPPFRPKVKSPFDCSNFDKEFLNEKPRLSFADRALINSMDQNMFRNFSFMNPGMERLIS
Cyclin-dependent kinase 1/cyclin B1 (Homo sapiens), sequence (P06493 whole entry, looked up): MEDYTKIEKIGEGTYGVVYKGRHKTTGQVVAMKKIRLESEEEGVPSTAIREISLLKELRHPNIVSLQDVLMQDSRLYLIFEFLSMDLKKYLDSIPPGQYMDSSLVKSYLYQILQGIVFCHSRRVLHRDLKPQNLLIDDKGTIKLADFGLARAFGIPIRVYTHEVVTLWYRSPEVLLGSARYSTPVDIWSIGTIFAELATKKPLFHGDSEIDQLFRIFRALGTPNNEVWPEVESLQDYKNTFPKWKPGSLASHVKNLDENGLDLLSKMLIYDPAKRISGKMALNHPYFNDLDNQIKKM
Cyclin-dependent kinase 1/cyclin B1 (Homo sapiens), sequence (P14635 whole entry, looked up): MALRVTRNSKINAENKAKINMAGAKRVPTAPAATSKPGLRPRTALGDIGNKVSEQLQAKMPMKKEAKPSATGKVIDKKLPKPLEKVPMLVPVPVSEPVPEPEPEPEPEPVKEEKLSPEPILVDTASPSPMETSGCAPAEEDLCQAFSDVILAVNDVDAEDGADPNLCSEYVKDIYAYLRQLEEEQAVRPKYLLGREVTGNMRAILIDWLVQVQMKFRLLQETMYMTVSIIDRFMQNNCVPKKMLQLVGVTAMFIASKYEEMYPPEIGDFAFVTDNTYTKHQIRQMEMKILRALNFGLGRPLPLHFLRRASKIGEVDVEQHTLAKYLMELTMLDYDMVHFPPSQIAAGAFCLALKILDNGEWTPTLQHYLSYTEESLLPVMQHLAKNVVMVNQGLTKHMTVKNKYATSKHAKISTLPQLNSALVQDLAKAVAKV
Glycogen synthase kinase-3 beta (Homo sapiens), sequence (P49841 whole entry, looked up): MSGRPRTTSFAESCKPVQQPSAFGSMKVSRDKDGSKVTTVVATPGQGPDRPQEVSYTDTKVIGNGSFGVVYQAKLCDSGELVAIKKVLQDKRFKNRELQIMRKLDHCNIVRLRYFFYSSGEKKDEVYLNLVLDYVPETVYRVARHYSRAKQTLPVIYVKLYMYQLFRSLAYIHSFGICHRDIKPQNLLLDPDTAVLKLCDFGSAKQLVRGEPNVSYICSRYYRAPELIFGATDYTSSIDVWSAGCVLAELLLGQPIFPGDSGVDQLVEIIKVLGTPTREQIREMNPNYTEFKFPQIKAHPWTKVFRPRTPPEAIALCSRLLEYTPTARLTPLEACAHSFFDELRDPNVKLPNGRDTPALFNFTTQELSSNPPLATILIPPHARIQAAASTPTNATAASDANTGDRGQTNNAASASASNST
Glycogen synthase kinase-3 alpha (Homo sapiens), sequence (P49840 2-483 limits assumed): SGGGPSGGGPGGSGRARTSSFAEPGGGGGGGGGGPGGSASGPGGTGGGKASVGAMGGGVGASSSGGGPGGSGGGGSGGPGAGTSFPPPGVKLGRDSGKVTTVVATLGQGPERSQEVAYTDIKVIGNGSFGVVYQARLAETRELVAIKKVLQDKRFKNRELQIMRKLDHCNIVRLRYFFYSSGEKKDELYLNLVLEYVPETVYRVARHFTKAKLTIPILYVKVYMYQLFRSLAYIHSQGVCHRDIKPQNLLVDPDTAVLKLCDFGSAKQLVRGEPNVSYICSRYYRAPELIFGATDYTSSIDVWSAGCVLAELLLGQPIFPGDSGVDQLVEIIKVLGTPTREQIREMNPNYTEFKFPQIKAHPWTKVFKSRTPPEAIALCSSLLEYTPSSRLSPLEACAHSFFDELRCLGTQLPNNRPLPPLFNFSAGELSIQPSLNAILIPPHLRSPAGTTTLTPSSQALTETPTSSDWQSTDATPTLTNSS

GI50 (MV4-11): 480 nM
pKi (CDK8/Cyclin C): 8.00
SMILES: O=C1NCCC12CCN(c1c(Cl)cncc1-c1cccs1)CC2

GI50 (MV4-11): 5190 nM
pKi (CDK8/Cyclin C): 7.09
SMILES: O=Cc1ccc(-c2cncc(Cl)c2N2CCC3(CCNC3=O)CC2)o1

GI50 (MV4-11): 750 nM
pKi (CDK8/Cyclin C): 7.38
SMILES: O=C1NCCC12CCN(c1c(Cl)cncc1-c1ccoc1)CC2

GI50 (MV4-11): 750 nM
pKi (CDK8/Cyclin C): 7.17
SMILES: O=Cc1ccc(-c2cncc(Cl)c2N2CCC3(CCNC3=O)CC2)s1

GI50 (MV4-11): 5150 nM
pKi (CDK8/Cyclin C): 7.34
SMILES: CC(C)(C)OC(=O)N1CCN(Cc2ccc(-c3cncc(Cl)c3N3CCC4(CCNC4=O)CC3)s2)CC1

GI50 (MV4-11): 910 nM
pKi (CDK8/Cyclin C): 8.10
SMILES: Cc1ccsc1-c1cncc(Cl)c1N1CCC2(CCNC2=O)CC1

GI50 (MV4-11): 50 nM
SMILES: Cn1ncc2cc(-c3cnc(N)c(Cl)c3N3CCC4(CCNC4=O)CC3)ccc21

GI50 (MV4-11): 190 nM
pKi (CDK8/Cyclin C): 7.74
SMILES: O=C1NCCC12CCN(c1c(Cl)cncc1-c1ccsc1)CC2

GI50 (MV4-11): 1440 nM
pKi (CDK8/Cyclin C): 7.18
SMILES: CC(=O)c1ccc(-c2cncc(Cl)c2N2CCC3(CCNC3=O)CC2)s1

GI50 (MV4-11): 940 nM
pKi (CDK8/Cyclin C): 7.59
SMILES: O=C1NCCC12CCN(c1c(Cl)cncc1-c1ccco1)CC2

GI50 (MV4-11): 650 nM
pKi (CDK8/Cyclin C): 8.00
SMILES: Cc1csc(-c2cncc(Cl)c2N2CCC3(CCNC3=O)CC2)c1

GI50 (MV4-11): 6140 nM
pKi (CDK8/Cyclin C): 7.03
SMILES: O=C1NCCC12CCN(c1c(Cl)cncc1-c1cnn(C(F)F)c1)CC2

GI50 (MV4-11): 5530 nM
pKi (CDK8/Cyclin C): 6.64
SMILES: Cn1cc(-c2cncc(Cl)c2N2CCC3(CCNC3=O)CC2)cn1

GI50 (MV4-11): 8520 nM
pKi (CDK8/Cyclin C): 6.60
SMILES: O=C1NCCC12CCN(c1c(Cl)cncc1-c1cn[nH]c1)CC2

GI50 (MV4-11): 28700 nM
pKi (CDK8/Cyclin C): 5.76
SMILES: O=Cc1sccc1-c1cncc(Cl)c1N1CCC2(CCNC2=O)CC1

GI50 (MV4-11): 4010 nM
pKi (CDK8/Cyclin C): 6.97
SMILES: O=C1NCCC12CCN(c1c(Cl)cncc1-c1ccc(CN3CCCCC3)s1)CC2

GI50 (MV4-11): 1050 nM
pKi (CDK8/Cyclin C): 7.85
SMILES: O=C1NCCC12CCN(c1c(Cl)cncc1-c1cc[nH]c1)CC2

GI50 (MV4-11): > 100000 nM
pKi (CDK8/Cyclin C): 5.33
SMILES: CC(=O)c1sccc1-c1cncc(Cl)c1N1CCC2(CCNC2=O)CC1

GI50 (MV4-11): 960 nM
Activity [1]: 62%
Activity [2]: 74%
Activity [3]: inactive
Activity [4]: inactive
Activity [5]: inactive
pKi (CDK8/Cyclin C): 8.30
SMILES: O=C1NCCC12CCN(c1c(Cl)cncc1-c1ccc(-c3ccccc3)s1)CC2

GI50 (MV4-11): 4950 nM
pKi (CDK8/Cyclin C): 7.66
SMILES: Cc1ccc(-c2cncc(Cl)c2N2CCC3(CCNC3=O)CC2)o1

GI50 (MV4-11): 650 nM
pKi (CDK8/Cyclin C): 8.00
SMILES: Cc1ccc(-c2cncc(Cl)c2N2CCC3(CCNC3=O)CC2)s1

GI50 (MV4-11): 2970 nM
pKi (CDK8/Cyclin C): 7.44
SMILES: CCOCOCc1ccc(-c2cncc(Cl)c2N2CCC3(CCNC3=O)CC2)o1

GI50 (MV4-11): 560 nM
pKi (CDK8/Cyclin C): 7.85
SMILES: O=C1NCCC12CCN(c1c(Cl)cncc1-c1ccc(Cl)s1)CC2

GI50 (MV4-11): 27100 nM
pKi (CDK8/Cyclin C): 6.07
SMILES: O=Cc1cscc1-c1cncc(Cl)c1N1CCC2(CCNC2=O)CC1

GI50 (MV4-11): 160 nM
Vd [6]: 1.32 L/kg
Vd [7]: 1.6 L/kg
clearance [8]: 13.2 mL/min/kg
clearance [9]: 33.3 mL/min/kg
Cmax [10]: 11.1 µM
Cmax [11]: 1.35 µM
Cmax [12]: 4.96 µM
Cmax [13]: 1.68 µM
Tmax [14]: 9 min
Tmax [15]: 5 h
Tmax [16]: 3 min
Tmax [17]: 0.18 h
half-life [18]: 4.41 h
half-life [19]: 10.1 h
half-life [20]: 0.88 h
half-life [21]: 1.67 h
AUC at 24 h [22]: 18.4 µM·h
AUC at 24 h [23]: 19.5 µM·h
AUC at 24 h [24]: 2.4 µM·h
AUC at 24 h [25]: 3.4 µM·h
bioavailability [26]: 26%
bioavailability [27]: 28%
pKi (CDK8/Cyclin C): 8.15
SMILES: Nc1ncc(-c2cc3ccccc3s2)c(N2CCC3(CCNC3=O)CC2)c1Cl

GI50 (MV4-11): 2530 nM
pKi (CDK8/Cyclin C): 6.92
SMILES: Cc1cc(-c2cncc(Cl)c2N2CCC3(CCNC3=O)CC2)sc1C=O

GI50 (MV4-11): 5150 nM
pKi (CDK8/Cyclin C): 6.73
SMILES: O=Cc1cc(-c2cncc(Cl)c2N2CCC3(CCNC3=O)CC2)co1

GI50 (MV4-11): 2960 nM
pKi (CDK8/Cyclin C): 7.49
SMILES: O=C1NCCC12CCN(c1c(Cl)cncc1-c1ccc(CN3CCOCC3)s1)CC2

GI50 (MV4-11): 900 nM
pKi (CDK8/Cyclin C): 7.52
SMILES: Cn1cccc1-c1cncc(Cl)c1N1CCC2(CCNC2=O)CC1

GI50 (MV4-11): 730 nM
pKi (CDK8/Cyclin C): 7.28
SMILES: O=Cc1cc(-c2cncc(Cl)c2N2CCC3(CCNC3=O)CC2)cs1

GI50 (MV4-11): 3370 nM
pKi (CDK8/Cyclin C): 6.88
SMILES: O=C1NCCC12CCN(c1c(Cl)cncc1-c1ccc(CN3CCCC3)s1)CC2
